In ChEMBL document CHEMBL1125418, “Antimycobacterial activity of a series of pyrazinoic acid esters” (1992):
In brackets after ≈: the same amount, converted by molar mass.

What was measured:
[1] = system: Mycobacterium kansasii; test: In vitro activity against Mycobacterium. kansasii (strain type-SWK).at pH 6.6; assay type: functional
Outline: (§1)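 MIC for pyrazinamide-resistant isolate SWK by agar dilution in Middlebrook 7H10 with 10% OADC at pH 6.6. Serial 2-fold dilutions run 200–3.12 µg/mL in compartmented plates prepared 24–48 h in advance and stored at 4 °C. A drug-free control is included. Plates were held at 37 °C for 4 weeks. The endpoint is 99% (2 log) inhibition of growth.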

[2] = system: Mycobacterium tuberculosis; test: In vitro activity against Mycobacterium. tuberculosis (strain type-BUR)at pH 6.6; assay type: functional
Outline: (§2)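 Twofold serial dilutions (200–3.12 µg/mL) in 7H10 agar with 10% OADC enrichment at pH 6.6, in compartmented plates. Plates were stored at 4 °C and used within 24–48 h. A no-drug compartment served as control for each isolate. Plates were incubated for 4 weeks at 37 °C. MIC was the lowest concentration giving 99% (2 log) growth inhibition.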

[3] = system: Mycobacterium tuberculosis; test: In vitro activity against Mycobacterium. tuberculosis (strain type-ATCC 35828)at pH 6.6; assay type: functional; outline: as §2
[4] = system: Mycobacterium tuberculosis; test: In vitro activity against Mycobacterium. tuberculosis (strain type-BUR)at pH 5.8; assay type: functional
[5] = system: Mycobacterium tuberculosis; test: In vitro activity against Mycobacterium. tuberculosis (strain type-ATCC 35828)at pH 5.8; assay type: functional
Outline: (§3)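 Middlebrook 7H10 agar plus 10% OADC at pH 5.8 in compartmented plates, with serial twofold dilutions from 200 to 3.12 µg/mL. Plates were prepared 24–48 h before use and stored at 4 °C. A drug-free compartment was included per isolate. Incubation was 37 °C for 4 weeks. MIC was the lowest level producing 99% (2 log) inhibition of growth.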

[6] = system: Mycobacterium kansasii; test: In vitro activity against Mycobacterium. kansasii (strain type-SWK)at pH 5.8; assay type: functional
Outline: (§4)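 Pyrazinamide-resistant isolate SWK tested on Middlebrook 7H10 agar plus 10% OADC adjusted to pH 5.8. Compartmented plates hold 2-fold dilutions from 200 to 3.12 µg/mL, prepared 24–48 h before use and kept at 4 °C, with a drug-free compartment. Incubation was 37 °C for 4 weeks. MIC is the lowest level causing 99% (2 log) growth inhibition.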

[7] = system: Mycobacterium kansasii; test: In vitro activity against Mycobacterium. kansasii (strain type-SWK).at pH 5.8; assay type: functional; outline: as §4
[8] = system: Mycobacterium tuberculosis; test: In vitro activity against Mycobacterium. tuberculosis (strain type-H37Rv) at pH 5.8; assay type: functional; details: Mycobacterium tuberculosis; read-out: MIC
[9] = system: Mycobacterium tuberculosis; test: (§5) In vitro activity against Mycobacterium. tuberculosis (strain type-H37Rv) at pH 6.6; assay type: functional; details: Mycobacterium tuberculosis; read-out: MIC
[10] = system: Mycobacterium tuberculosis; test: In vitro inhibitory activity against Mycobacterium tuberculosis (strain type-ATCC 35828) at pH 5.8; assay type: functional; outline: as §3
[11] = system: Mycobacterium kansasii; test: In vitro inhibitory activity against Mycobacterium kansasii (strain type-SWK) at pH 5.8; assay type: functional; outline: as §4
[12] = system: Mycobacterium tuberculosis; test: In vitro inhibitory activity against Mycobacterium tuberculosis (strain type-BUR) at pH 6.6; assay type: functional; outline: as §2
[13] = system: Mycobacterium tuberculosis; test: In vitro inhibitory activity against Mycobacterium tuberculosis (strain type-H37Rv) at pH 5.8; assay type: functional; outline: as §3
[14] = system: Mycobacterium kansasii; test: In vitro inhibitory activity against Mycobacterium kansasii (strain type-SWK) at pH 6.6; assay type: functional; outline: as §1
[15] = system: Mycobacterium tuberculosis; test: In vitro inhibitory activity against Mycobacterium tuberculosis (strain type-BUR) at pH 5.8; assay type: functional; outline: as §3
[16] = system: Mycobacterium tuberculosis; test: In vitro inhibitory activity against Mycobacterium tuberculosis (strain type-ATCC 35828) at pH 6.6; assay type: functional; outline: as §2
[17] = system: Mycobacterium tuberculosis; test: In vitro inhibitory activity against Mycobacterium tuberculosis (strain type-H37Rv) at pH 6.6; assay type: functional; details: Mycobacterium tuberculosis; read-out: MIC
[18] = system: Mycobacterium kansasii; test: In vitro activity against Mycobacterium. kansasii (strain type-SWK) […]; assay type: functional
[19] = system: Mycobacterium tuberculosis; test: In vitro activity against Mycobacterium strain BUR (Mycobacterium tuberculosis); assay type: functional
Outline: (§6)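 Agar dilution in compartmented plates of Middlebrook 7H10 agar with 10% OADC, adjusted to pH 5.8 or pH 6.6. Twofold compound dilutions spanned 200–3.12 µg/mL. Plates were made 24–48 h ahead and held at 4 °C. MIC (µg/mL) was the lowest concentration giving 99% (2 log) growth inhibition.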

[20] = system: Mycobacterium kansasii; test: In vitro activity against Mycobacterium strain SWK (Mycobacterium kansasii); assay type: functional
Outline: (§7)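 Agar dilution MIC against pyrazinamide-resistant clinical isolates on Middlebrook 7H10 agar with 10% OADC at pH 5.8 or pH 6.6. Serial 2-fold dilutions span 200–3.12 µg/mL in compartmented plates made 24–48 h ahead and stored at 4 °C. Each isolate has a drug-free control. Plates were incubated at 37 °C for 4 weeks. MIC is the lowest concentration giving 99% (2 log) growth inhibition.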

[21] = system: Mycobacterium tuberculosis; test: In vitro activity against Mycobacterium strain BAK (Mycobacterium tuberculosis); assay type: functional; details: Mycobacterium tuberculosis; read-out: MIC
[22] = system: Mycobacterium kansasii; test: In vitro activity against Mycobacterium. kansasii (strain type-SWK)at pH 6.6; assay type: functional; outline: as §1
[23] = system: Mycobacterium tuberculosis; test: In vitro activity against Mycobacterium strain DOU (Mycobacterium tuberculosis); assay type: functional; outline: as §6
[24] = system: Mycobacterium tuberculosis; test: (§8) In vitro activity against Mycobacterium strain GLA (Mycobacterium tuberculosis)
[25] = system: Mycobacterium kansasii; test: In vitro activity against Mycobacterium strain SCH (Mycobacterium kansasii); assay type: functional; outline: as §7
[26] = system: Mycobacterium tuberculosis; test: In vitro activity against Mycobacterium strain SMA (Mycobacterium tuberculosis); assay type: functional
[27] = system: Mycobacterium tuberculosis; test: In vitro activity against Mycobacterium strain DUB (Mycobacterium tuberculosis); assay type: functional
[28] = system: Mycobacterium tuberculosis; test: In vitro activity against Mycobacterium strain ATCC 35828 (Mycobacterium tuberculosis); assay type: functional; outline: as §6
[29] = system: Mycobacterium tuberculosis; test: In vitro activity against Mycobacterium strain MCQ (Mycobacterium tuberculosis); assay type: functional; outline: as §6
[30] = system: Mycobacterium tuberculosis; test: In vitro activity against Mycobacterium strain LEL (Mycobacterium tuberculosis); assay type: functional
[31] = system: Mycobacterium tuberculosis; test: In vitro activity against Mycobacterium strain DOL (Mycobacterium tuberculosis); assay type: functional
[32] = system: Mycobacterium tuberculosis; test: In vitro activity against Mycobacterium strain WOO (Mycobacterium tuberculosis); assay type: functional; outline: as §6
[33] = system: Mycobacterium tuberculosis; test: In vitro activity against Mycobacterium strain ING (Mycobacterium tuberculosis); assay type: functional; outline: as §6
[34] = system: Mycobacterium tuberculosis; test: In vitro activity against Mycobacterium strain CES (Mycobacterium tuberculosis); assay type: functional; outline: as §6
[35] = system: Mycobacterium tuberculosis; test: In vitro activity against Mycobacterium. tuberculosis (strain type-ATCC 35828) at pH 6.6; assay type: functional; outline: as §2
[36] = system: Mycobacterium kansasii; test: In vitro activity against Mycobacterium. kansasii (strain type-SWK) pH 6.6; assay type: functional; outline: as §1
[37] = system: Mycobacterium tuberculosis; test: as §8; assay type: functional; details: Mycobacterium tuberculosis; read-out: MIC
[38] = system: Mycobacterium tuberculosis; test: as §5; assay type: functional; outline: as §2
[39] = Mycobacterium tuberculosis, read-out: MIC

SMILES: O=C(OCCBr)c1cnccn1
- MIC [1]: > 200 µg/mL
- MIC [2]: > 200 µg/mL
- MIC [3]: > 200 µg/mL

SMILES: CC(C)(C)c1ccc(OC(=O)c2cnccn2)cc1
- MIC [4, 39]: 25 µg/mL (≈ 97.5 µM)
- MIC [2]: 50 µg/mL (≈ 195 µM)
- MIC [5]: 25 µg/mL (≈ 97.5 µM)
- MIC [3]: 25 µg/mL (≈ 97.5 µM)
- MIC [6]: 25 µg/mL (≈ 97.5 µM)

SMILES: O=C(Oc1ccc([N+](=O)[O-])cc1)c1cnccn1
- MIC [7]: 25 µg/mL (≈ 102 µM)
- MIC [8]: 12.5 µg/mL (≈ 51 µM)
- MIC [1]: 200 µg/mL (≈ 816 µM)
- MIC [4, 39]: 12.5 µg/mL (≈ 51 µM)
- MIC [5]: 25 µg/mL (≈ 102 µM)
- MIC [9]: 50 µg/mL (≈ 204 µM)
- MIC [3]: 200 µg/mL (≈ 816 µM)

SMILES: O=C(O)c1cnccn1 [PYRAZINOIC ACID]
- MIC [10]: 100 µg/mL (≈ 806 µM)
- MIC [11]: > 200 µg/mL
- MIC [12]: > 200 µg/mL
- MIC [13]: 50 µg/mL (≈ 403 µM)
- MIC [14]: > 200 µg/mL
- MIC [15]: 50 µg/mL (≈ 403 µM)
- MIC [16]: > 200 µg/mL
- MIC [17]: 200 µg/mL (≈ 1610 µM)

SMILES: O=C(OCCCl)c1cnccn1
- MIC [4, 39]: 6.25 µg/mL (≈ 33.5 µM)
- MIC [5]: 25 µg/mL (≈ 134 µM)
- MIC [18]: 25 µg/mL (≈ 134 µM)

SMILES: C=CCOC(=O)c1cnccn1
- MIC [19]: 6.25 µg/mL (≈ 38.1 µM)
- MIC [20]: 6.25 µg/mL (≈ 38.1 µM)
- MIC [21]: 3.12 µg/mL (≈ 19 µM)
- MIC [8]: < 3.12 µg/mL
- MIC [22]: 12.5 µg/mL (≈ 76.1 µM)
- MIC [23]: 3.12 µg/mL (≈ 19 µM)
- MIC [24]: 6.25 µg/mL (≈ 38.1 µM)
- MIC [4]: 6.25 µg/mL (≈ 38.1 µM)
- MIC [25]: 6.25 µg/mL (≈ 38.1 µM)
- MIC [26]: 3.12 µg/mL (≈ 19 µM)
- MIC [27]: 6.25 µg/mL (≈ 38.1 µM)
- MIC [28]: 6.25 µg/mL (≈ 38.1 µM)
- MIC [5]: 6.25 µg/mL (≈ 38.1 µM)
- MIC [9]: 200 µg/mL (≈ 1220 µM)
- MIC [29]: < 3.12 µg/mL
- MIC [30]: 3.12 µg/mL (≈ 19 µM)
- MIC [3]: 200 µg/mL (≈ 1220 µM)
- MIC [31, 39]: < 3.12 µg/mL
- MIC [32]: 6.25 µg/mL (≈ 38.1 µM)
- MIC [33]: 3.12 µg/mL (≈ 19 µM)
- MIC [34]: < 3.12 µg/mL
- MIC [6]: < 3.12 µg/mL

SMILES: O=C(OCC(F)(F)F)c1cnccn1
- MIC [19]: 25 µg/mL (≈ 121 µM)
- MIC [35]: > 200 µg/mL
- MIC [20]: 200 µg/mL (≈ 970 µM)
- MIC [21]: 25 µg/mL (≈ 121 µM)
- MIC [8]: 25 µg/mL (≈ 121 µM)
- MIC [36]: > 200 µg/mL
- MIC [37]: 12.5 µg/mL (≈ 60.6 µM)
- MIC [23]: 100 µg/mL (≈ 485 µM)
- MIC [4, 39]: 25 µg/mL (≈ 121 µM)
- MIC [25]: 25 µg/mL (≈ 121 µM)
- MIC [26]: 25 µg/mL (≈ 121 µM)
- MIC [27, 39]: 25 µg/mL (≈ 121 µM)
- MIC [28]: 25 µg/mL (≈ 121 µM)
- MIC [38]: 100 µg/mL (≈ 485 µM)
- MIC [5]: 25 µg/mL (≈ 121 µM)
- MIC [29]: 25 µg/mL (≈ 121 µM)
- MIC [30]: 50 µg/mL (≈ 243 µM)
- MIC [31]: 25 µg/mL (≈ 121 µM)
- MIC [32]: 25 µg/mL (≈ 121 µM)
- MIC [33]: 25 µg/mL (≈ 121 µM)
- MIC [34]: 12.5 µg/mL (≈ 60.6 µM)
- MIC [6]: 100 µg/mL (≈ 485 µM)
